Not all results are given here.
Apaf-1 act – activators of human Apaf-1 apoptosome, primary screen, biochemical, DEVD-Rh110 fluorescence, uHTS; Apoptotic protease-activating factor 1 (Homo sapiens), O14727; Apaf-1 apoptosome caspase-3 activation; hits give low values; activity change, negative = activation, % at 20 µM; hit rate 0.31% among 330,000; AID 489031, 2010;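 active means activity change at or below -40% at 20 µM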
Target sequence (O14727 whole entry, looked up): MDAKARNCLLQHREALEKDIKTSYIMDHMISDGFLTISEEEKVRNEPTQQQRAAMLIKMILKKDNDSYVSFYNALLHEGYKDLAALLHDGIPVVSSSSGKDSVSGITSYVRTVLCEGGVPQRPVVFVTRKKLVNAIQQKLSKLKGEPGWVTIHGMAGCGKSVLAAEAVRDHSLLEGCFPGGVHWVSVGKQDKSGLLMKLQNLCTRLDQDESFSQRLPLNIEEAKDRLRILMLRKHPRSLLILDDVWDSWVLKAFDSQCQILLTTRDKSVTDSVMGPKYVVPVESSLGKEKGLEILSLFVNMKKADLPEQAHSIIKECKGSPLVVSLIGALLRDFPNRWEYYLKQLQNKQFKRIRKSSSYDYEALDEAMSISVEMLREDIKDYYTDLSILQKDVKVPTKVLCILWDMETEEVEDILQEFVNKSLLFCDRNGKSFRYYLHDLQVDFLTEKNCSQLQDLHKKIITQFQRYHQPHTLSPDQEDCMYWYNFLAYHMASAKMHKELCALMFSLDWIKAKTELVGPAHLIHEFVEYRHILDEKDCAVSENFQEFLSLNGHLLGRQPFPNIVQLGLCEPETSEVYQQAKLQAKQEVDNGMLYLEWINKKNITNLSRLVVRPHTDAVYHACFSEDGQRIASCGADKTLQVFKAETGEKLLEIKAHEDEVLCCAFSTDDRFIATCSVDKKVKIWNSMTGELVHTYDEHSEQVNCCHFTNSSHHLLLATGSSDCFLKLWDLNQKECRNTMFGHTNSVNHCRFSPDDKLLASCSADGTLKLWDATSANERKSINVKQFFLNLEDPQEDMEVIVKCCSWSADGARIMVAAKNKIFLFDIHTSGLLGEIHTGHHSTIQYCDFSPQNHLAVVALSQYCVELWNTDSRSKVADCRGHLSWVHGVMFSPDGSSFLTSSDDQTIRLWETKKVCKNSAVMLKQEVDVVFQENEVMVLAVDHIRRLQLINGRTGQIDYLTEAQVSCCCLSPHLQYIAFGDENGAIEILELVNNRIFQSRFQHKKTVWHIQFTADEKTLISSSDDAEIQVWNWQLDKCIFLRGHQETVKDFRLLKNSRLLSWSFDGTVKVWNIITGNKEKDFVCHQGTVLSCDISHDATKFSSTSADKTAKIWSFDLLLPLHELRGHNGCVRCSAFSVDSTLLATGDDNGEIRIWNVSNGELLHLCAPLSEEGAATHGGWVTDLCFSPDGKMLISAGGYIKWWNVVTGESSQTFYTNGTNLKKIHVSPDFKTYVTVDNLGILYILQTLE
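System: Reconstituted apoptosome of Apaf-1, cytochrome c, caspase-9, procaspase-3 | Reagent: dATP, cytochrome c, and (Z-DEVD)2-Rh110 caspase-3 substrate | Times: 30 min compound preincubation and 50 min reaction, both room temperature | Detection: Caspase-3-released Rh110 fluorescence, 540 nm emission, 480 nm excitation | Measure: Caspase-3 activity via Apaf-1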
Rh110 act interf – Rh110 fluorescence interference by putative Apaf-1 activators, confirmation, artefact control for Apaf-1 activator project, biochemical, 20 µM; shares compounds with Apaf-1 act; quenched caspase reaction, Ex480/Em540; fluorescence interference (activity change), % at 20 µM, hits read low; 980 tested, under 10 active; AID 504616, 2011;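 active means mean activity change at or below -40% when tested at 20 µM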
Apaf-1 act conf2 – Apaf-1 activators, single-dose retest, confirmation, biochemical, fluorescence, DEVD-Rh110, 20 µM | shares compounds with Apaf-1 act | reconstituted apoptosome caspase-3 activity; hits give low values | activity change, negative = activation, % at 20 µM | hit rate 5% among 980;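 active means mean activity change at or below -40%, meaning activation of 40% or more, at 20 µM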
Fluor interf act – fluorescence interference of Apaf-1 activator hits, dose response, artefact control for Apaf-1 activator project; shares compounds with Apaf-1 act; fluorescence interference counterscreen, Apaf-1 activator assay; EC50, µM; 55 tested, under 10 active; AID 588592, 2011; call rule not given here
Starred values were filed as active, the others as inactive; x = not tested or not shown.

SMILES	Apaf-1 act	Rh110 act interf	Apaf-1 act conf2	others
O=C(COC(=O)Cc1ccsc1)Nc1ccc(F)cc1Cl	-52.1*	-7.2	9.8
COc1ccc2cc3cc(C(=O)NCCCN4CCc5ccccc5C4)sc3nc2c1	42.0	x	x
C#CCOCCOCCOCCNc1nc(N2CCN(C(=O)CCCCCCCCCCNC(=O)[C@H](CCCCN)n3cc(C)nn3)CC2)nc(N2CCN(C(=O)CCCCCCCCCCNC(=O)[C@@H]([C@H](C)O)n3cc(C)nn3)CC2)n1	54.4	x	x
COc1cccc(OC)c1-c1nn2c(-c3cc(-c4ccccc4)n[nH]3)nnc2s1	53.1	x	x
Nc1ccc(N(CCO)CCO)cc1	84.2	x	x
CCO/C=C1/C(=O)N(Cc2ccccc2)C(=O)c2ccccc21	61.7	x	x
CC(=O)c1cccc(-c2ccc3c(=O)[nH]c(Nc4ccccc4)cc3c2)c1	96.2	x	x	Fluor interf act=>100
COc1ccccc1C1/C(=C(\O)c2ccc3c(c2)OCCO3)C(=O)C(=O)N1CCCn1ccnc1 (stereo unspecified)	45.0	x	x
COc1cc(/C=N/NC(=O)c2ccncc2)ccc1O	8.8	x	x
C=C(C)C(=O)Nc1cccc(C2=NOC3(C2)C[C@H](C(N)=O)N(C(=O)COc2ccc(Cl)cc2)C3)c1 (stereo partly specified)	-344.1*	0.0	-126.9*	Fluor interf act=>100
CS(=O)(=O)c1nc(-c2ccc(Br)cc2)cc(-c2ccccc2)c1C#N	47.4	x	x
O=C(Cn1ncn2c(cc3ccccc32)c1=O)NCCc1cccs1	-392.3*	6.1	7.0
CC[C@@H](C)[C@@H]1CN([C@@H](C)CN2CCC[C@H]2CN2C(N)=NC[C@H]2CC(C)C)C(=N)N1CCc1ccc(Cl)c(Cl)c1	51.8	x	x
COc1cc(Br)c(C(=O)c2nccc3cc(OC)c(OC)cc23)cc1OC	88.8	x	x
Oc1c(Br)cc(Br)cc1C=Nc1cccc2ncccc12	96.6	x	x
O=C(Nc1nc2ccsc2c(=O)s1)c1ccco1	-135.9*	0.4	-55.9*	Fluor interf act=>100
CCC1(c2ccccc2)NC(=O)N(CC(=O)Nc2cc(Cl)ccc2N2CCN(C)CC2)C1=O (stereo unspecified)	58.2	x	x
FC(F)(F)c1cc(CCN2CCNC[C@@H]2c2ccccc2)cc(C(F)(F)F)c1	60.6	x	x
C=C(C)C(=O)Nc1cccc(C2=NOC3(C2)C[C@@H](C(N)=O)N(C(=O)C(=C)C)C3)c1 (stereo partly specified)	-291.0*	1.1	-132.6*	Fluor interf act=>100
CCC(=Nc1ccc(N)cc1)C1=C(O)C(C(=O)OC)C(C)(C)CC1=O (stereo unspecified)	61.5	x	x
Cc1cc(=O)[nH]c(N/N=C/c2ccc(Cl)c([N+](=O)[O-])c2)n1	-73.4*	4.4	9.2
Cc1c(C#N)c(=O)oc2ccc3ccccc3c12	-97.5*	x	x
O=[N+]([O-])c1c(NCCCO)cc(Sc2nc3ccccc3s2)c2nonc12	97.8	x	x
CN1CCc2cccc3c2[C@H]1Cc1ccc(O)c(O)c1-3	42.2	x	x
NC(=O)[C@@H]1CCCNc2c(I)cc([N+](=O)[O-])cc2C(=O)N[C@@H](CCCN=C(N)N)C(=O)N[C@@H](CCCN=C(N)N)C(=O)N1	40.8	x	x
SMILES	Apaf-1 act	Rh110 act interf	Apaf-1 act conf2	others
COC(=O)c1ccccc1NC1=C/C(=N\S(=O)(=O)c2ccc(C(=O)O)cc2)c2ccccc2C1=O	95.2	x	x
CCN(c1ccccc1)c1cc2ccccc2c(=O)[nH]1	95.8	x	x
Cc1ccc(Sc2cc(Cl)nc(N)n2)cc1	-386.6*	19.1	8.4
O=C(Nc1ccc(OC(F)F)c(Cl)c1)[C@@H]1CCCN1C(=O)c1cccs1	92.3	x	x
CC1=CC(C)(C)N2C(=O)C(=Nc3ccc(O)cc3)c3cccc1c32	90.2	x	x
CNC(=S)N/N=C(\C)c1ccc(C)c(C)c1	-246.0*	1.7	5.7
CC1(C)C(C(=O)OCC(Cl)(Cl)Cl)N2C(=O)C(NC(=O)Cc3ccccc3)C2S1=O (stereo unspecified)	-84.7*	-0.3	12.1
COc1cc(/C=N/NC(=O)c2ccncc2)ccc1OCC(=O)Nc1cccc([N+](=O)[O-])c1	-125.3*	-2.2	-23.7
CC1=NN(c2ccc(C)cc2C)C(=O)C1C(c1ccccc1O)C1C(=O)N(c2ccc(C)cc2C)N=C1C (stereo unspecified)	96.9	x	x
CCC(=O)NC1=C(Cl)C(=O)C(NC(=O)CC)=C(Cl)C1=O	70.7	x	x
ONc1cccnc1-n1nc(C(F)(F)F)cc1C(F)(F)F	47.3	x	x
Cc1ccc(C(C[N+](=O)[O-])c2c(C)[nH]n(-c3ccccc3)c2=O)cc1 (stereo unspecified)	93.4	x	x
CN(CC(=O)Nc1cccc(F)c1)C(=O)c1sc2ccccc2c1Cl	57.1	x	x
CCN(Cc1ccccc1)C(=O)C1CCC(CNc2c(N3CCOCC3)c(=O)c2=O)CC1 (stereo unspecified)	-410.3*	9.9	0.9
CCCc1cc(=O)oc2c3c(c4c(c12)OC(C)(C)C=C4)OC(C)C(C)C3O (stereo unspecified)	52.7	x	x
Cc1ccc(C)c(NC(=S)NCCN(C2CCCCC2)C2CCCC2)c1	-73.1*	-1.3	12.6
CCN1/C(=C/C=C/c2sc3ccccc3[n+]2CC)Sc2ccccc21	89.8	x	x
COc1cc2sc3ccc(-c4ccc(N(C)C)nc4)cc3c(=O)c2cc1OC	43.9	x	x
COc1ccc(NCc2cc3cc(OC)ccc3[nH]c2=O)cc1	47.3	x	x
CC1(OC(=O)c2cccs2)C(=O)C=C2C=C3CCCN3C=C2C1=O (stereo unspecified)	61.8	x	x
Oc1ccccc1CNc1cccc2cccnc12	94.7	x	x
Cc1cccc(-c2nnc3sc(-c4ccccc4C)nn23)c1	-48.6*	6.3	26.3
N#CCCS(=O)(=O)c1ccc(N)cc1	-61.4*	-0.1	5.4
CC1(C(=O)O)Oc2cccnc2NC1=O (stereo unspecified)	-221.4*	-3.1	7.2
COc1ccc(CC(=O)Nc2ccc(S(=O)(=O)Nc3onc(C)c3C)cc2)cc1OC	-90.5*	-0.3	12.4
SMILES	Apaf-1 act	Rh110 act interf	Apaf-1 act conf2	others
CCCN1C(=O)/C(=C/c2cc(C)n(C)c2C)SC1=Nc1ccc(OC)cc1	40.7	x	x
Cc1ccc(N(CC(=O)N/N=C/c2ccc(OC3CSC3)cc2)S(=O)(=O)c2ccccc2)c(C)c1	62.7	x	x
COc1ccc(-c2[nH]nc3oc(=O)cc(C)c23)cc1	-135.4*	6.7	16.3
COc1ccc(C2=NO[C@@H]3[C@@H]4C[C@@H]([C@H]5C(=O)N(C)C(=O)[C@@H]45)[C@H]23)c(OC)c1	-62.9*	7.7	13.6
NS(=O)(=O)Cc1noc2ccccc12	-78.9*	-3.8	6.8
COc1ccccc1N1C(=O)N(C(C)=O)C2C1Nc1ccccc1N2C (stereo unspecified)	82.8	x	x
CCC12CCCN3CCc4c(n(c5ccccc45)C(O)(C(=O)OC)C1)C32 (stereo unspecified)	40.9	x	x
COc1ccc(S(=O)(=O)N2CCN(c3ccc4nnc(-c5ccccc5)n4n3)CC2)cc1	64.9	x	x
CN(Cc1c(F)cccc1Cl)C(=O)c1ccc(COc2ccccc2)cc1	53.4	x	x
CCOC(=O)c1c(NC(=O)N/N=C/c2ccc(O)c(OC)c2)sc(C(C)=O)c1C	-63.1*	x	x
Nc1nnc2c(n1)CCCC2	82.8	x	x

Source: PubChem
